{"data": "Published values gathered from unrelated publications", "observed": "metabolic stability", "matrix": "liver microsomes", "note": "Lines come from different studies, so protocols differ."}
{"SMILES": "CCCn1nc(C(=O)N2CCCCC2)c2c1CCC(N1CCc3ccccc3C1)C2 (stereo not shown)", "system": "mouse", "conditions": "10 µM, 1 h", "compound remaining": "< 25%"}
{"SMILES": "Cc1ccc2c(c1)nc(/C=C/c1cccc3cccnc13)n2-c1ccccc1", "system": "rat", "conditions": "1.5 µM, 0 h", "compound remaining": "100%"}
{"SMILES": "CS(=O)(=O)c1ccc(-c2cnc(N)c(-c3ccc(C(F)(F)F)nc3)c2)cc1", "system": "male CD-1 mouse", "conditions": "1 µM, 30 min", "compound remaining": "> 99%"}
{"SMILES": "O=S(=O)(c1cccc2cccnc12)N1CC(c2nc(-c3ccc(F)cc3)no2)C1", "system": "mouse", "conditions": "10 min", "compound remaining": "74%"}
{"SMILES": "CC(C)NCC(O)COc1cccc2ccccc12 (stereo not shown)", "system": "male rat", "conditions": "1 µM, 30 min", "compound remaining": "< 7%"}
{"SMILES": "N#Cc1ccc(C[C@H](NC(=O)Nc2ccc(F)cc2)C(=O)NCC2(c3ccc(OC(F)(F)F)cc3)CC2)cc1", "system": "rat", "conditions": "10 µM, 30 min, pH 7.4", "compound remaining": "> 80%"}
{"SMILES": "Cc1ccc2c(c1)nc(CCc1cccc3cccnc13)n2-c1ccccc1", "system": "rat", "conditions": "1.5 µM, 30 min", "compound remaining": "0.13%"}
{"SMILES": "Cc1ncsc1-c1ccc(CNC(=O)[C@@H]2C[C@@H](O)CN2C(=O)[C@@H](NC(=O)CCCCCCCCCCNC(=O)O[C@H]2C[C@@H](C)C=C3C=C[C@H](C)[C@H](CC[C@@H]4C[C@@H](O)CC(=O)O4)[C@H]32)C(C)(C)C)cc1", "system": "mouse", "conditions": "1 µM, 45 min, pH 7.4", "compound remaining": "1.42%"}
{"SMILES": "CCCn1nc(C(=O)N2CCCCC2)c2c1CCC(N(C)Cc1ccc(F)cc1)C2 (stereo not shown)", "system": "mouse", "conditions": "10 µM, 1 h", "compound remaining": "0%"}
{"SMILES": "O=C(Nc1ccc(S(=O)(=O)N2CCC(Cl)CC2)cc1)c1ccc([N+](=O)[O-])o1", "system": "mouse", "conditions": "1 µM, 1 h, pH 7.4", "compound remaining": "0.02%"}
